Laboratory results published in the EternaBench riboswitch data.

Test system: MS2 coat protein
Assay: apparent Kd, MS2 coat protein; higher = weaker binding; RNA-MaP array; FMN 200 µM where present
In short: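 Stalled E. coli RNA polymerase produced the designs on Illumina sequencing-chip clusters. SNAP-549-labelled MS2 coat protein was added from 0.7 or 1.5 nM, doubling to 3 µM, without and then with constant ligand, in 100 mM Tris-HCl pH 7.5, 80 mM KCl, 4 mM MgCl2, BSA, DTT, yeast tRNA and Tween-20. The apparent Kd is the median of filtered per-cluster fits of green signal normalised to red-channel RNA signal and control-cluster median Fmax.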

[1] = designed as: OFF switch for flavin mononucleotide, no ligand
[2] = ligand present: flavin mononucleotide, designed as: OFF switch for flavin mononucleotide
[3] = designed as: ON switch for flavin mononucleotide, no ligand
[4] = ligand present: flavin mononucleotide, designed as: ON switch for flavin mononucleotide

| Sequence | apparent Kd [1] | apparent Kd [2] | apparent Kd [3] | apparent Kd [4] |
| --- | --- | --- | --- | --- |
| UGAUCUAUGUAGAAGGCCCAUAUCUAUAUUUAGGGAGGAUAUACAUGAGGAUCACCCAUGUAUAGAGCUAGUGGACUGGUCACC | 0.0377 µM | 0.0481 µM | – | – |
| UGAUCUUUUGUUAGGAUAUGCUGUUGUUUUCAACAGCAGAAGGGACAUGAGGAUCACCCAUGUCUUGUCAUAAA | 0.012 µM | 0.0164 µM | – | – |
| UGAUGAGGUUAGAAGGUACAGAGUAGUGGACCAAACAUGAGGAUCACCCAUGUCAUGGGAGGGAGUAAGGAUAUAAAGUUGUAG | 0.0637 µM | 0.0512 µM | – | – |
| UGCACUAGAUGAGGAUAUGCACAUGAGGAUCACCCAUGUGUGUGCUGCGGUGGUGAUCUGUAAAUGCAGAAGGCAUUCGGGCGG | 0.111 µM | 0.0639 µM | – | – |
| UGCAGACGAGGAUAUAGAUUUAAGUACAUGAGGAUCACCCAUGUGCAUAUGUAUUUAGAUUUAGAAGGCGUCUGCA | 0.482 µM | 0.469 µM | – | – |
| UGCAGACGAGGAUAUGAUCAAUAAUACAUGAGGAUCACCCAUGUAAUACUGAUCCAUGGAUCAGAAGGCGUCUGCA | 0.0167 µM | 0.0229 µM | – | – |
| UGCAGACGAGGAUAUGAUCAAUAAUACAUGAGGAUCACCCAUGUAAUACUGAUCCAUGGAUCAGAAGGCGUCUGCU | 0.0162 µM | 0.0246 µM | – | – |
| UGCCACCGGGAGAAGGGCAUACGUGAGGUCCUACAUAGUCACAUGAGGAUCACCCAUGUAGAAAUGCAGGAUAUCUCGUAGCAG | 0.00693 µM | 0.0135 µM | – | – |
| UGCCUGCAGUCAGGAUAUGAUAACUGGGUAUGGUCUUUGUAACGACAUGAGGAUCACCCAUGUUUUUAGAAGGGACGUGUCAGC | 0.363 µM | 0.127 µM | – | – |
| UGCGGCGCGGGCCACCGCAGGGCCAGAAGGACAUGAGGAUCACCCAUGUGGCAGGACAGGGCGGUGUAGGAUAUGGCAGGCUGG | 0.0167 µM | 0.0208 µM | – | – |
| UGCUUCAUGUAAGGAUAUGCAGCCGUUUCGGCUGCAGAAGGUACUAUAAUACAUGAGGAUCACCCAUGUCUCUCGCAUUGCGAG | – | – | 0.24 µM | 0.0956 µM |
| UGGAACGUGUCAGGAUAUACAUGAGGAUCACCCAUGUAUAGGAAAUAGGCAGGGUCUCUUGCAUAGUAGAAGGGACGCGAUUGC | 0.00658 µM | 0.00775 µM | – | – |
| UGGCCGAAGUUAGGAUAUUGGUUAGGGACGGACUAAGAAGGAGCACAUACAUGAGGAUCACCCAUGUUAGAAGGUUGUCCUCCA | 0.0155 µM | 0.0137 µM | – | – |
| UGGCUACAUGAGGAUCACCCAUGUCAGGAUAUGCCGUUGGAUUGCCUUCGUCGUUCGGGUAGAAGGGACUGCGG | 0.0221 µM | 0.0215 µM | – | – |
| UGGCUACAUGAGGAUCACCCAUGUCAGGAUAUGCCGUUGGAUUGCCUUCGUCGUUCGGGUAGAAGGGACUGCGU | 0.0303 µM | 0.0275 µM | – | – |
| UGGCUGAGUCGAGGAUAUGAUCUUCAUAUAUAUACAUGAGGAUCACCCAUGUAUAAUUACAUGGAUCAGAAGGCGACUCAGCCA | – | – | 0.0316 µM | 0.0115 µM |
| UGGGCGAGCCCAGUACUCACACAUGAGGAUCACCCAUGUGACGAGGAUAUAGACAGCGAUGCGUGCUAGAAGGCGUCACGGUAG | 0.0109 µM | 0.0353 µM | – | – |
| UGGUAACAUGAGGAUCACCCAUGUCAGGAUAUCAGUAAGAAUAGAUGAGAGUAGAAGAUGAGAAGGGACUAUAU | 0.0294 µM | 0.0244 µM | – | – |
| UGGUACAUGGGAGGAUAUAGGUUGAUAACAUGAGGAUCACCCAUGUUAAAUAAGCCGAGAGGCUACUAGAAGGCCCAUGUACCU | – | – | 0.00473 µM | 0.00475 µM |
| UGGUACAUGGGAGGAUAUCAUGUGAUAACAUGAGGAUCACCCAUGUCGAUGGAGACAUCGGAGAUUGAGAAGGCCCAUGUACCU | – | – | 1.19 µM | 0.0965 µM |
| UGGUACGAGGGAGGAUAUGGGAAGAUACAUGAGGAUCACCCAUGUUUAAGAAUGCCGAGAGGCAACUAGAAGGCCCUAGUACCU | – | – | 0.583 µM | 0.0219 µM |
| UGGUACUAGGGAGGAUAUGGGAAGAUACAUGAGGAUCACCCAUGUUGAAGAAUGCCGAGAGGCAACUAGAAGGCCCUAGUACCU | – | – | 0.137 µM | 0.00913 µM |
| UGGUACUAGGGAGGAUAUGGGAAGAUACAUGAGGAUCACCCAUGUUUAAGAAUGACGAGAGGCAACUAGAAGGCCCUAGUACCU | – | – | 0.328 µM | 0.0259 µM |
| UGGUACUAGGGAGGAUAUGGGAAGAUACAUGAGGAUCACCCAUGUUUAAGAAUGCCGACAGGCAACUAGAAGGCCCUAGUACCU | – | – | 0.414 µM | 0.0202 µM |
| UGGUACUAGGGAGGAUAUGGGAAGAUACAUGAGGAUCACCCAUGUUUAAGAAUGCCGAGAGGCAACGAGAAGGCCCUAGUACCU | – | – | 0.793 µM | 0.132 µM |
| UGGUACUAGGGAGGAUAUGGGAAGAUACAUGAGGAUCACCCAUGUUUAAGAAUGCCGAGAGGCAACUAGAAGGCCAUAGUACCU | – | – | 0.405 µM | 0.022 µM |
| UGGUACUAGGGAGGAUAUGGGAAGAUACAUGAGGAUCACCCAUGUUUAAGAAUGCCGAGAGGCAACUAGAAGGCCCUACUACCU | – | – | 0.294 µM | 0.0206 µM |

| Sequence | apparent Kd [1] | apparent Kd [2] | apparent Kd [3] | apparent Kd [4] |
| --- | --- | --- | --- | --- |
| UGGUACUAGGGAGGAUAUGGGAAGAUACAUGAGGAUCACCCAUGUUUAAGAAUGCCGAGAGGCAACUAGAAGGCCCUAGUGCCU | – | – | 0.432 µM | 0.0192 µM |
| UGGUACUAGGGAGGAUAUGGGAAGAUACAUGAGGAUCACCCAUGUUUAAGAAUGCCGGGAGGCAACUAGAAGGCCCUAGUACCU | – | – | 0.478 µM | 0.0212 µM |
| UGGUCAUGAUCAGGAUAUUAACAUGGGCUACAUUAAGAAGGGAUAGUGAGAUACGAACUGAACGACAUGAGGAUCACCCAUGUU | – | – | 0.0404 µM | 0.0304 µM |
| UGGUGAAAUGUAGGAUAUGGAAAUAAAUUUUAACCAGAAGGACAUGAGGAUCACCCAUGUGAUAGAGAAUUAAUAAUAGCUCCU | 0.0269 µM | 0.0313 µM | – | – |
| UGGUGUGAAGGAUAUACAUGAGGAUCACCCAUGUAUGUGGUGUGUGUUGAGGUGGAGGGUAGAAGGUCAGGUGG | 0.0382 µM | 0.0395 µM | – | – |
| UGGUUCAUGGGAGGAUAUCCUCAAGAACAUGAGGAUCACCCAUGUAAUUAUAAGCCGAAAGGCAUGGAGAAGGCCCAUGAACCU | – | – | 0.0675 µM | 0.0169 µM |
| UGUACCGUUGGAACGCGUCGAGUACAUGAGGAUCACCCAUGUCAGGAUAUGUGGCGGAAGGUAGCACAGAAGGGACAUAGAAAA | 0.0301 µM | 0.0867 µM | – | – |
| UGUAUACAUGAGGAUCACCCAUGUAAGGAUAUGCUUUAUUAUUAUUAUUAUUAUUAUUGCAGAAGGUACAUUAU | 0.0358 µM | 0.0359 µM | – | – |
| UGUAUACAUGAGGAUCACCCAUGUCAACGUAGUCGAGGAUAUGGGCAGCCGUGAGGCGUACUAGAAGGCGAAGAGG | – | – | 0.337 µM | 0.11 µM |
| UGUAUAUAGGCAGGAUAUACAUGAAUAUAUAUGAUGUAGUAUGAUGUAACAUGAGGAUCACCCAUGUAGAAGGGCCAGUGUAUA | 0.0738 µM | 0.144 µM | – | – |
| UGUAUGGACAGAGGAUAUACAGAUAGGAUCUACUAUCAAACAGUCCUUACAUGAGGAUCACCCAUGUAGAAGGCUGUCCAUACU | 0.0194 µM | 0.0858 µM | – | – |
| UGUAUGGACAGAGGAUAUACGGAUAGGAUCUACUAUCCUCCUUAAAUAACAUGAGGAUCACCCAUGUAGAAGGCUGUCCAUACU | 0.0186 µM | 0.0435 µM | – | – |
| UGUAUGUAGGCAGGAUAUACAUGAAUAUAUAUGAUGUAGUAUGAUGUAACAUGAGGAUCACCCAUGUAGAAGGGCCAGUGUAUA | 0.102 µM | 0.164 µM | – | – |
| UGUCCAUAGCAGAAGGACAUGAGGAUCACCCAUGUAAUCAUACAAAUACAUGUAGGAUAUGCUAUGGACUAAGAGCGAAAGCUC | 0.00828 µM | 0.0191 µM | – | – |
| UGUCGGAGCACAGGAUAUUACAUGAGGAUCACCCAUGUAUGAACCAAUAGCUGGAAACAGCAAUGUAAGAAGGCUGCUCCGACA | 0.0056 µM | 0.00571 µM | – | – |
| UGUCGGAGCAGAGGAUAUAUACAUGAGGAUCACCCAUGUAAAUGGAAUAGCUGGAAACAGCAAGUAUAGAAGGCUGCUCCGACA | 0.0374 µM | 0.112 µM | – | – |
| UGUCGGAGCAGAGGAUAUUACAUGAGGAUCACCCAUGUAUAAAAUGGAAGCUGGAAACAGCAAUGUAAGAAGGCUGCUCCGACA | 0.0612 µM | 0.288 µM | – | – |
| UGUCGGAGCAGAGGAUAUUACAUGAGGAUCACCCAUGUAUGAACCAAGAGCUGGAAACAGCAAUGUAAGAAGGCUGCUCCGACA | 0.0109 µM | 0.121 µM | – | – |
| UGUCGGAGCAGAGGAUAUUACAUGAGGAUCACCCAUGUAUGAACCAAUAGCUGGAAACAGCAAUGUAAGAAGGCUACUCCGACA | 0.00541 µM | 0.0314 µM | – | – |
| UGUCGGAGCAGAGGAUAUUACAUGAGGAUCACCCAUGUAUGAACCAAUAGCUGGAAACAGCAAUGUAAGAAGGCUGCUUCGACA | 0.0124 µM | 0.145 µM | – | – |
| UGUCGGAGCAGAGGAUAUUACAUGAGGAUCACCCAUGUAUGAACCAAUAGCUGGAAACAGCAAUGUAAGAAGGCUGUUCCGACA | 0.0119 µM | 0.134 µM | – | – |
| UGUCGGAGCAGAGGAUAUUACAUGAGGAUCACCCAUGUAUGAACCAAUAGCUGGAAACAGUAAUGUAAGAAGGCUGCUCCGACA | 0.00733 µM | 0.0762 µM | – | – |
| UGUCGGAGCAGAGGAUAUUACAUGAGGAUCACCCAUGUAUGGACCAAUAGCUGGAAACAGCAAUGUAAGAAGGCUGCUCCGACA | 0.0183 µM | 0.215 µM | – | – |
| UGUCGGAGCCGAGGAUAUUACAUGAGGAUCACCCAUGUAUGAACCAAUAGCUGGAAACAGCAAUGUAAGAAGGCUGCUCCGACA | 0.00508 µM | 0.0157 µM | – | – |
| UGUCGGAGCGGAGGAUAUUACAUGAGGAUCACCCAUGUAUGAACCAAUAGCUGGAAACAGCAAUGUAAGAAGGCUGCUCCGACA | 0.00967 µM | 0.131 µM | – | – |
| UGUCGGUAGUAGAAGGGUAAGACAUGAGGAUCACCCAUGUGAUUUGGGUAUACAGGAUAUGCUUAUAUAUAAGAUUAAAUUAUU | 0.674 µM | 0.47 µM | – | – |
| UGUCGUGUUCGAGGAUAUGAAACUAGGCCGGGCACUGUACACCCGCCUGUCUCAGAAGGCGGACAUGAGGAUCACCCAUGUAAA | 0.294 µM | 0.0221 µM | – | – |
